Compound activity (PubChem)
TRPC6 inh: inhibitors of mouse TRPC6 channel; Q61143; HEK293-TRPC6, membrane potential dye, ACh-evoked depolarization; active compounds read low; B-score at 10 µM; hit rate 1.1% among 310,000; AID 2553;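 active = B-score under library mean minus 3 SD, initial fluorescence not abnormally high, positive integrated signal ratio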;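 also: B-score derived from integrated fluorescence ratio over the kinetic read; more negative B-score means stronger inhibition of depolarization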
TRPC4 PAM: TRPC4 (mouse) allosteric potentiation. Q9QUQ5. HEK293 TRPC4beta/mu-opioid, DAMGO EC20, Fluo-4 Ca2+ flux; active compounds read high. B-score at 10 µM. hit rate 0.42% among 310,000;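 active = B-score of calcium response area above 5 SD of library B-scores, with initial fluorescence ratio within 5 SD of library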;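 also: B-score of integrated fluorescence ratio over time as area under calcium response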
TRPC4 block: blocks the mouse TRPC4 cation channel. B-score at 10 µM. hit rate 0.39% among 300,000. HEK293 TRPC4beta/mu-opioid, DAMGO-evoked Fluo4 calcium flux; active compounds read low;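 active = B-score over 3 SD under the library average, no early fluorescence shift, positive overall ratio signal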
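Assay system – HEK293 line stably carrying TRPC4beta and mu-opioid receptor · Doses – single dose · Detection – Fluo4 calcium-dye fluorescence, kinetic read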
TRPC6 act: activators of mouse TRPC6 channel | HEK293-TRPC6 membrane potential dye fluorescence; active compounds read high | B-score at 10 µM | hit rate 0.13% among 310,000;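 active = B-score of the integrated fluorescence ratio above library mean plus 3 SD, and starting fluorescence ratio within library mean plus 5 SD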;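 also: higher score means more depolarization so channel activation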
DSG3 Ab inh: human desmoglein-3 autoantibody binding inhibition; binding (percent of control), % at 10 µM; P32926; hit rate 0.48% among 310,000; DSG3-coupled beads, scFv-anti-DSG3-GFP binding, flow cytometry; active compounds read low;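 active = binding more than 3 SD below its plate's average and above zero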;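 also: hits lower antibody fragment binding to DSG3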
TRPC4 act: TRPC4 (mouse) channel activation | B-score at 10 µM | hit rate 0.49% among 310,000 | AID 2237 | Q9QUQ5 | HEK293 TRPC4beta/mu-opioid, Fluo4 calcium fluorescence; active compounds read high;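 active = B-score above 5 SD of library B-scores, and initial fluorescence ratio not above library mean plus 5 SD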;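 also: positive B-score marks a calcium rise read as TRPC4 activation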
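Technique: kinetic Fluo4 calcium fluorescence; Test system: TRPC4beta and mu-opioid receptor HEK293 stable cells; Measure: B-scored integrated calcium fluorescence ratio; Benchmarks: low control buffer alone, high control maximal DAMGO; Schedule: 45 min room-temperature Fluo4 loading, 110 s read.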
TRPC4 spec 2: second check of whether TRPC6 inhibitors also affect mouse TRPC4; AID 2776; HEK293 TRPC4/MOR, membrane potential dye fluorescence; channel activated by saturating DAMGO dose; inhibition, % at 10 µM; hit rate 42% among 920; shares compounds with TRPC6 inh;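 active = compounds whose fluorescence signal differed from control wells by over 3 SD, either direction, in both duplicate plates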
TRPC4 spec: mouse TRPC4 off-target activity of TRPC6 inhibitors. shares compounds with TRPC6 inh. HEK293 TRPC4/mu-opioid, membrane potential fluorescence. activity change, negative = inhibition, % at 10 µM. hit rate 61% among 920;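 active = rise or fall in signal beyond 3 SD of buffer-only wells in both replicate plates, either sign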;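 also: integrated kinetic ratio of fluorescence range over baseline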
HEK293 MPD ctr 2-1: parental HEK293 nonspecific activity of TRPC6 inhibitors, second screen; parental HEK293 membrane potential dye fluorescence; maximal acetylcholine challenge after compound addition; signal change vs control, % at 10 µM; shares compounds with TRPC6 inh; AID 2779; hit rate 31% among 920;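 active = membrane potential signal moving either way by over 3 SD of the maximum-effect control, in both duplicate plates, meaning non-specific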
HEK293 MPD ctr-1: checks TRPC6 inhibitor effects in parental HEK293 cells; AID 2780; hit rate 60% among 920; parental HEK293 membrane potential dye fluorescence; shares compounds with TRPC6 inh; membrane potential signal change, % at 10 µM;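 active = membrane potential signal shifting up or down by more than 3 SD of buffer-only wells, on both duplicate plates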
HEK293 MPD ctr-2: parental HEK293 nonspecific activity of TRPC6 modulators; shares compounds with TRPC6 inh; membrane potential dye fluorescence; membrane potential signal change, % at 10 µM; hit rate 51% among 2,400; AID 488924;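 active = membrane potential signal moves up or down beyond 5 SD from buffer-only wells, on both duplicate plates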
HEK293 MPD ctr 2-2: parental HEK293 nonspecific activity of TRPC6 modulators, second screen. shares compounds with TRPC6 inh. membrane potential dye fluorescence; after compound, maximal acetylcholine stimulation. inhibition, % at 10 µM. hit rate 14% among 2,400. AID 488926;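 active = membrane potential signal drops by more than 5 SD from the mean control signal, in both duplicate plates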;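 also: plate controls were acetylcholine ECmax control wells for no effect and buffer only wells for full effect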
TRPC4/MOR mod: tests whether TRPC6 modulators also affect mouse TRPC4 | shares compounds with TRPC6 inh | HEK293 TRPC4/mu-opioid, membrane potential fluorescence | percent change from control (negative = decrease, positive = increase), % at 10 µM | hit rate 69% among 2,400 | AID 488927;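 active = membrane potential signal moved up or down beyond 5 SD of buffer control wells, in both duplicate plates, actives on both sides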;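 also: plate controls were assay buffer wells for no effect and DAMGO maximal-effect wells for full effect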
TRPC4 ctr inh 2: second selectivity test of TRPC6 modulators against mouse TRPC4 | shares compounds with TRPC6 inh | AID 488928 | HEK293 TRPC4/mu-opioid, membrane potential dye fluorescence; stimulated with maximal-effect DAMGO | inhibition, % at 10 µM | hit rate 55% among 2,400;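 active = drop in membrane potential signal beyond 5 SD of the control wells in both duplicate plates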;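 also: TRPC4 counter screen for TRPC6 hits run under conditions tuned for TRPC6 not TRPC4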
TRPC6 block conf: mouse TRPC6 inhibitor confirmation; inhibition, % at 10 µM; shares compounds with TRPC6 inh; HEK293-TRPC6, membrane potential dye, ACh-evoked depolarization; hit rate 43% among 3,300;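 active = fluorescence ratio falls more than 5 SD below the full-stimulation control mean, in both duplicate runs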;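 also: integrated fluorescence ratio of peak minus minimum over baseline after agonist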
TRPC6 act conf: mouse TRPC6 activator confirmation; shares compounds with TRPC6 inh; HEK293-TRPC6 membrane potential dye fluorescence, FDSS; activation, % at 10 µM; hit rate 11% among 2,800; AID 488961;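 active = ratio signal rise beyond 5 SD above unstimulated control wells' mean, seen in both duplicate runs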;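 also: plate controls were buffer EC0 wells for no effect and acetylcholine ECmax response for full effect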
* = called active by the depositor; i = inactive; . = no result given. Only some compounds are listed: those with a hit (about 2.5% of all), similar ones and a draw of the others.

SMILES | TRPC6 inh | TRPC4 PAM | TRPC4 block | TRPC6 act | DSG3 Ab inh | TRPC4 act | HEK293 MPD ctr-2 | HEK293 MPD ctr 2-2 | TRPC4/MOR mod | TRPC4 ctr inh 2 | TRPC6 block conf | TRPC6 act conf | others
CCNC(=O)c1cc2c(=O)n3cccc(C)c3nc2n(CCc2ccccc2)c1=N | -7.4* | i | i | i | 101 | i | -141%* | 74%* | -28%* | 48%* | 63%* | i
Cc1cccc(OS(=O)(=O)NC(=O)OCC2CCCN3CCCCC23)c1 (configuration not stated) | i | i | i | i | 98 | i | . | . | . | . | . | .
Cc1ccc(N2C(=O)CC(Nc3ccc(Cl)c(S(=O)(=O)N(C)C)c3)C2=O)c(C)c1 (configuration not stated) | i | i | i | i | 101 | i | . | . | . | . | . | .
COC(=O)c1ccccc1NC(=O)CN1CCN(Cc2ccccc2)CC1 | i | i | i | 15* | 97 | i | 384%* | i | 60%* | 40%* | i | 142%*
CCCCN1CC(O)=C(c2nc(-c3ccc(Br)cc3)cs2)C1=N | i | i | i | i | 98 | i | . | . | . | . | . | .
C[C@@H]1CN([C@@H](C)CO)S(=O)(=O)c2ccc(C#Cc3cccc(F)c3)cc2O[C@@H]1CN(C)CC1CC1 | . | . | . | . | 100 | . | . | . | . | . | . | .
Cc1cccn2c(=O)c3cc(C(=O)NCCc4ccccc4)c(=N)n(CCCn4ccnc4)c3nc12 | -6.2* | i | i | i | 105 | i | i | 100%* | i | i | i | i
CSCC[C@H](N)C(=O)N1CCC(C(=O)N[C@@H](Cc2c[nH]c3ccccc23)C(=O)O)CC1 | i | i | i | i | 100 | i | . | . | . | . | . | .
O=c1cc(C(F)(F)F)[nH]c2ccc(OC(F)(F)F)cc12 | -7.1* | i | i | i | 101 | i | . | . | . | . | 104%* | . | TRPC4 spec 2=i;TRPC4 spec=23%*;HEK293 MPD ctr 2-1=22%*;HEK293 MPD ctr-1=13%*
O=C(C[n+]1cc(-c2ccc(Cl)cc2)n2c1CCC2)N1c2ccccc2Sc2ccccc21 | -6.2* | i | i | i | 107 | i | i | 58%* | -10%* | i | 73%* | i
CCOC(=O)N1CCC(N2Cc3cccc(C(=O)NCc4ccc5c(c4)OCO5)c3C2=O)CC1 | i | i | i | i | 112 | i | . | . | . | . | . | .
CCOC(=O)c1cnc2ccc(OC)cc2c1Nc1ccc2c(c1)OCCO2 | -7.5* | i | i | i | 100 | i | . | . | . | . | i | i | TRPC4 spec 2=i;TRPC4 spec=-14%*;HEK293 MPD ctr 2-1=i;HEK293 MPD ctr-1=-292%*
C(#CCN1CCCC1)CC(c1ccccc1)c1ccccc1 | -8.6* | i | i | i | 97 | i | . | . | . | . | i | . | TRPC4 spec 2=66%*;TRPC4 spec=14%*;HEK293 MPD ctr 2-1=i;HEK293 MPD ctr-1=15%*
CCn1c(=NC(=O)C2COc3ccccc3O2)sc2c(OC)ccc(OC)c21 (configuration not stated) | i | i | i | i | 98 | i | . | . | . | . | . | .
CCOC(=O)C1CCCN(C(=S)Nc2cccc(Cl)c2C)C1 (configuration not stated) | i | i | i | i | 115 | i | . | . | . | . | . | .
Cc1ccc(N2C(=O)CSC2c2c(F)cccc2Cl)cc1 (configuration not stated) | -12* | i | i | i | 104 | i | . | . | . | . | 84%* | i | TRPC4 spec 2=i;TRPC4 spec=i;HEK293 MPD ctr 2-1=-26%*;HEK293 MPD ctr-1=i
Cc1ncn(-c2ccccc2)c1-c1ccccc1 | i | i | i | i | 96 | i | . | . | . | . | . | .
COc1ccc(/C=N/NC(=O)c2cccc(O)c2)cc1Cn1nc(C)c([N+](=O)[O-])c1C | i | i | i | i | 100 | i | . | . | . | . | . | .
CCN(CC)S(=O)(=O)c1ccc(NC(=O)C(C)N(c2ccc(OC)cc2)S(C)(=O)=O)cc1 (configuration not stated) | i | i | i | i | 98 | i | . | . | . | . | . | .
COc1cccc(N2C(=O)C3CCCN3C2=S)c1 (configuration not stated) | i | i | i | i | 84 | i | . | . | . | . | . | .
Cc1cc2c(s1)Nc1ccccc1N=C2N1CCN(C)CC1 | -6* | i | i | i | . | i | i | i | i | i | 58%* | i
CC[N+](C)(C)CC/C=C1/c2ccccc2Sc2ccc(Cl)cc21 | -8.8* | i | i | i | 113 | i | . | . | . | . | 79%* | i | TRPC4 spec 2=i;TRPC4 spec=-11%*;HEK293 MPD ctr 2-1=i;HEK293 MPD ctr-1=i
N#CCn1c2ccccc2c2nc3ccccc3nc21 | i | i | i | i | 97 | i | . | . | . | . | . | .
c1ccc2c(c1)CCc1ccccc1C2=C1CCNCC1 | -7.2* | i | i | i | . | i | . | . | . | . | i | i | TRPC4 spec 2=60%*;TRPC4 spec=3.8%*;HEK293 MPD ctr 2-1=i;HEK293 MPD ctr-1=2.8%*
COc1cc(OC)c2c(-c3ccccc3)cc(=O)oc2c1C(CCN1CCCCC1)c1ccc(N(C)C)cc1 (configuration not stated) | -6.2* | i | i | i | 102 | 116* | i | i | 36%* | 104%* | 55%* | i
Cc1cc(OCCCC(=O)Nc2cccc(-n3cnnn3)c2)ccc1Cl | i | i | i | i | 110 | i | . | . | . | . | . | .
